Laboratory results from ChEMBL document CHEMBL3414442, “Synthesis and biological evaluation of 2,4-diaminopyrimidines as selective Aurora A kinase inhibitors” (Eur J Med Chem, 2015).
The source made the active and inactive calls. The rule behind the calls is not given here.

Key:
HeLa [1] = assay: Cytotoxicity against human HeLa cells after 48 hrs by MTT assay; type: functional, cell-based
Outline: (§1)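 Cells were grown at 37 °C in 5% CO2, plated and left to attach for 4–6 h, then exposed to five concentrations (dissolved in saline) in quadruplicate wells for 48 h. MTT was added for 4 h, formazan was dissolved in DMSO, and A490 was read. IC50 was taken from a log plot of percent of control versus concentration, as the mean of three independent experiments.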

A549 = assay: Cytotoxicity against human A549 cells after 48 hrs by MTT assay; type: functional, cell-based; conditions: A549, 48 h; outline: as §1
[2] = Cytotoxicity against human HCT8 cells after 48 hrs by MTT assay; type: functional, cell-based; conditions: HCT-8, 48 h; outline: as §1
HepG2 = assay: Cytotoxicity against human HepG2 cells after 48 hrs by MTT assay; type: functional, cell-based; conditions: HepG2, 48 h; outline: as §1
HeLa [3] = assay: Induction of cell cycle arrest in human HeLa cells assessed as accumulation at G1 phase at 5 uM after 12 hrs by propidium iodide staining based flow cytometry (reference value: 73%); type: functional
HeLa [4] = assay: Induction of cell cycle arrest in human HeLa cells assessed as accumulation at S phase at 2 uM after 12 hrs by propidium iodide staining based flow cytometry (reference value: 16.6%); type: functional
HeLa [5] = assay: Induction of cell cycle arrest in human HeLa cells assessed as accumulation at G2/M phase after 12 hrs by propidium iodide staining based flow cytometry; type: functional
[6] = target: T1, Aurora kinase A (Homo sapiens) (UniProt O14965); assay: Inhibition of Aurora A in human HeLa cells at >10 nM after 12 hrs by ELISA method; type: cell-based
T1 sequence (whole entry): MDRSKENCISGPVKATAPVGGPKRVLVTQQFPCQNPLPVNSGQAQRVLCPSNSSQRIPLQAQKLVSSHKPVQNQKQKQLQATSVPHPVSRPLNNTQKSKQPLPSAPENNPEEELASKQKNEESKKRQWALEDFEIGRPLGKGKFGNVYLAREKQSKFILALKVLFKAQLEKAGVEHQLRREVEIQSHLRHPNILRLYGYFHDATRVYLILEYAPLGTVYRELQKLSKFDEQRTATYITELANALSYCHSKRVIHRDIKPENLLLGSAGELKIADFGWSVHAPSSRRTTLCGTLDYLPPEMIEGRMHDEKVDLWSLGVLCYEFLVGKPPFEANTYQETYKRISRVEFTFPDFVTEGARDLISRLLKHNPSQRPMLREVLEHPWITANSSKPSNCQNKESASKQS
Outline: (§2)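 HeLa cells were treated for 12 h. A sandwich ELISA used plates coated with anti-human Aurora A or B antibody and an HRP-labelled detection antibody. TMB substrate was added, the reaction was stopped with sulphuric acid, and absorbance was read at 450 nm.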

HeLa [7] = assay: Induction of cell cycle arrest in human HeLa cells assessed as accumulation at G1 phase at 2 uM after 12 hrs by propidium iodide staining based flow cytometry (reference value: 73%); type: functional
Aurora kinase B [8] = target: T2, Aurora kinase B (Homo sapiens, UniProt Q96GD4); assay: Inhibition of Aurora B in human HeLa cells at >10 nM after 12 hrs by ELISA method; type: cell-based; outline: as §2
Aurora kinase B [9] = target: T2, Aurora kinase B; assay: Inhibition of Aurora B in human HeLa cells after 12 hrs by ELISA method; type: cell-based
HeLa [10] = assay: Induction of cell cycle arrest in human HeLa cells assessed as accumulation at S phase at 5 uM after 12 hrs by propidium iodide staining based flow cytometry (reference value: 16.6%); type: functional
HeLa [11] = assay: Increase in cyclin B1 protein expression in human HeLa cells at 500 nM by Western blot method; type: functional, cell-based
Outline: (§3)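 Lysates were boiled for 10 min and centrifuged. Proteins were separated, transferred to nitrocellulose, probed for cyclin B1 with antibodies and developed.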

HeLa [12] = assay: Induction of cell cycle arrest in human HeLa cells assessed as accumulation at G2/M phase at 5 uM after 12 hrs by propidium iodide staining based flow cytometry (reference value: 10.2%); type: functional
HeLa [13] = assay: Selectivity index, ratio of IC50 for Aurora B in human HeLa cells to IC50 for Aurora A in human HeLa cells; type: cell-based
Aurora kinase B [14] = target: T2, Aurora kinase B; assay: Inhibition of Aurora B in human HeLa cells after 12 hrs by Western blot method; type: cell-based
Outline: (§4)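 HeLa cells were treated for 12 h at 10, 25 or 50 nM. They were washed in PBS and lysed in Tris-HCl pH 7.5 buffer with EDTA, NaCl, PMSF and 1% SDS, then boiled for 10 min. Proteins were separated, blotted onto nitrocellulose and probed with antibodies against Aurora A or Aurora B.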

Aurora kinase B [15] = target: T2, Aurora kinase B; assay: Inhibition of Aurora B in human HeLa cells at; type: cell-based
Aurora kinase A = target: T3, Aurora kinase A (Homo sapiens, UniProt O14965); assay: Inhibition of Aurora A in human HeLa cells after 12 hrs by ELISA method; type: cell-based
T3 sequence (O14965 whole entry): T1 sequence (whole entry)

HeLa [16] = assay: Increase in cyclin B1 protein expression in human HeLa cells at 100 nM by Western blot method; type: functional, cell-based; outline: as §3
[17] = target: T1, Aurora kinase A (Homo sapiens); assay: Inhibition of Aurora A in human HeLa cells at; type: cell-based
HeLa [18] = assay: Induction of cell cycle arrest in human HeLa cells assessed as accumulation at G2/M phase at 2 uM after 12 hrs by propidium iodide staining based flow cytometry (reference value: 10.2%); type: functional
[19] = target: T1, Aurora kinase A (Homo sapiens); assay: Inhibition of Aurora A in human HeLa cells after 12 hrs by Western blot method; type: cell-based; outline: as §4

T2 sequence (Q96GD4 whole entry): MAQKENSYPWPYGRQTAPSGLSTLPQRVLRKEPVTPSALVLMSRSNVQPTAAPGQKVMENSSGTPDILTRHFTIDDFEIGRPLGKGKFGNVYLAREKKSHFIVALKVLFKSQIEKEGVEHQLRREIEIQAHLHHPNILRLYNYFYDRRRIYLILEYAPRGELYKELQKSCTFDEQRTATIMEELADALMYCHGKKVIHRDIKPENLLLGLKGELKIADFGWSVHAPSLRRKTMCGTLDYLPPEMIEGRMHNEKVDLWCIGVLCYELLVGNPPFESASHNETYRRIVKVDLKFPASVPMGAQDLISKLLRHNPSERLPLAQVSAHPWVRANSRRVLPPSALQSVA

SMILES	IC50 (HeLa [1]) [µM]	IC50 (A549) [µM]	IC50 [2] [µM]	IC50 (HepG2) [µM]	also measured
Fc1cnc(Nc2ccc(N3CCOCC3)cc2)nc1NC1CC1	6	8.7	40.3	33	
CN1CCC(NC(=O)c2ccc(Nc3ncc(Br)c(NC4CCCC4)n3)cc2)CC1	0.9	0.5	3.6	2.4	Activity (HeLa [3]): 50.5%; Activity (HeLa [4]): 10.6%; Activity (HeLa [5]): Dose-dependent effect; inhibition [6]: Active; Activity (HeLa [7]): 56.2%; inhibition (Aurora kinase B [8]): Active; IC50 (Aurora kinase B [9]): 0.43 µM; Activity (HeLa [10]): 6%; inhibition (HeLa [11]): Active; Activity (HeLa [12]): 43.5%; Ratio IC50 (HeLa [13]): 35; inhibition (Aurora kinase B [14]): Dose-dependent effect; inhibition (Aurora kinase B [15]): inactive; IC50 (Aurora kinase A): 0.012 µM; inhibition (HeLa [16]): Active; inhibition [17]: inactive; Activity (HeLa [18]): 33.2%; inhibition [19]: Dose-dependent effect
CN1CCC(NC(=O)c2ccc(Nc3ncc(Cl)c(NC4CCCC4)n3)cc2)CC1	1.5	1.8	4.6	2.2	
CN1CCN(c2ccc(Nc3ncc(F)c(NC4CCCC4)n3)cc2)CC1	20	37.2	29	25	
CN1CCC(NC(=O)c2ccc(Nc3ncc([N+](=O)[O-])c(NC4CCCC4)n3)cc2)CC1	21.7	42.3	15.6	5.8	
CN1CCN(c2ccc(Nc3ncc([N+](=O)[O-])c(NC4CCCC4)n3)cc2)CC1	3.8	4.6	53.7	5.2	
CN1CCC(NC(=O)c2ccc(Nc3ncc(F)c(NC4CCCC4)n3)cc2)CC1	45.5	10.3	16	10	
O=[N+]([O-])c1cnc(Nc2ccc(N3CCOCC3)cc2)nc1NC1CCCC1	36.4	63.7	20	21.9	
COc1cc(C(=O)NC2CCN(C)CC2)ccc1Nc1ncc(Cl)c(NC2CCCC2)n1	2.7	5.3	4.4	9.3	
Fc1cnc(Nc2ccc(N3CCOCC3)cc2)nc1NC1CCCC1	31.4	17.3	24	36.5	
CCCNc1nc(Nc2ccc(N3CCN(C)CC3)cc2)ncc1F	14.2	5.1	50	35	
CCCNc1nc(Nc2ccc(N3CCOCC3)cc2)ncc1F	7.3	8.8	73.9	20	
COc1cc(C(=O)NC2CCN(C)CC2)ccc1Nc1ncc(F)c(NC2CCCC2)n1	2.2	2.1	2.1	4.5	IC50 (Aurora kinase B [9]): 0.395 µM; Ratio IC50 (HeLa [13]): 9; inhibition (Aurora kinase B [14]): Dose-dependent effect; IC50 (Aurora kinase A): 0.043 µM; inhibition [19]: Dose-dependent effect
Cc1cc(Nc2cc(N3CCN(C)CC3)nc(Sc3ccc(NC(=O)C4CC4)cc3)n2)n[nH]1 [TOZASERTIB]	27.3	19.4	44.6	63.4	
COc1cc(C(=O)NC2CCN(C)CC2)ccc1Nc1ncc(Br)c(NC2CCCC2)n1	3.5	2.5	12	4.9	
CN1CCN(c2ccc(Nc3ncc(N)c(NC4CCCC4)n3)cc2)CC1	9.7	27	4.2	18.5	
